Active and inactive are the calls of the source. No cut-off for these calls is given here.

For one test, the system named is MOLT-4. In words: Cytotoxicity against human MOLT4 cells at 10 uM after 48 hrs by sulforhodamine B assay. The test is classed as functional, cell-based. On the technique in general: The SRB assay estimates cell density from bound dye.
Another test concerns HOP-62. In words: Cytotoxicity against human HOP62 cells at 10 uM after 48 hrs by sulforhodamine B assay. The test is classed as functional, cell-based.
Another test relates to HOP-92. In words: Cytotoxicity against human HOP92 cells at 10 uM after 48 hrs by sulforhodamine B assay. Format: functional, cell-based.
Another test deals with NCI-H226. In words: Cytotoxicity against human NCI-H226 cells at 10 uM after 48 hrs by sulforhodamine B assay. Format: functional, cell-based.
In another test the test system is NCI-H460. In words: Cytotoxicity against human NCI-H460 cells at 10 uM after 48 hrs by sulforhodamine B assay. Format: functional, cell-based.
Another test deals with NCI-H522. In words: Cytotoxicity against human NCI-H522 cells at 10 uM after 48 hrs by sulforhodamine B assay. Format: functional, cell-based.
The test system of another test is KM12. In words: Cytotoxicity against human KM12 cells at 10 uM after 48 hrs by sulforhodamine B assay. Format: functional, cell-based.
The next test concerns SW-620. In words: Cytotoxicity against human SW620 cells at 10 uM after 48 hrs by sulforhodamine B assay. Format: functional, cell-based. Put shortly: (§1)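 NCI 60 cancer cell line panel screen run at a single concentration of 10 μM.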
The next test deals with SF-268. In words: Cytotoxicity against human SF268 cells at 10 uM after 48 hrs by sulforhodamine B assay. Format: functional, cell-based.
Another test relates to SF-295. In words: Cytotoxicity against human SF295 cells at 10 uM after 48 hrs by sulforhodamine B assay. The test is classed as functional, cell-based.
The subject of the next test is SNB-75. In words: Cytotoxicity against human SNB75 cells at 10 uM after 48 hrs by sulforhodamine B assay. The test is classed as functional, cell-based. In a few lines:
as §1

Another test relates to LOX IMVI. In words: Cytotoxicity against human LOXIMVI cells at 10 uM after 48 hrs by sulforhodamine B assay. The test is classed as functional, cell-based.
The test system of a further test is Malme-3M. In words: Cytotoxicity against human MALME-3M cells at 10 uM after 48 hrs by sulforhodamine B assay. Format: functional, cell-based.
The next test has as its system SK-MEL-28. In words: Cytotoxicity against human SK-MEL-28 cells at 10 uM after 48 hrs by sulforhodamine B assay. Format: functional, cell-based.
The test system of another test is RXF 393. In words: Cytotoxicity against human RXF393 cells at 10 uM after 48 hrs by sulforhodamine B assay. Format: functional, cell-based.
The next test relates to UO-31. In words: Cytotoxicity against human UO31 cells at 10 uM after 48 hrs by sulforhodamine B assay. Format: functional, cell-based. In a few lines:
as §1

A further test relates to DU-145. In words: Cytotoxicity against human DU145 cells at 10 uM after 48 hrs by sulforhodamine B assay. Format: functional, cell-based.
For test [1], the target named is T1, Aldo-keto reductase family 1 member C3 (Homo sapiens) (UniProt P42330).
T1 sequence (whole entry): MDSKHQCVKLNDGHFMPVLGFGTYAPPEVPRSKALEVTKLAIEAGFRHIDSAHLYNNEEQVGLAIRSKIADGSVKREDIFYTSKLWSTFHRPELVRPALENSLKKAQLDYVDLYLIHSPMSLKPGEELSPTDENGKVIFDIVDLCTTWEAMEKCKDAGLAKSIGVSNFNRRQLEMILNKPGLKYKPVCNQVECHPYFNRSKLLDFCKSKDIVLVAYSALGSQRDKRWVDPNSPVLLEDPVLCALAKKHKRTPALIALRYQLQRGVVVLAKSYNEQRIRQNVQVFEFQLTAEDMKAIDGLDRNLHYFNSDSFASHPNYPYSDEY
In words: Inhibition of AKR1C3 in human HL60 cells assessed as potentiation of etoposide-induced cytotoxicity by measuring reduction in cell viability at 0.1 uM coincubated with etoposide at 1 uM after 72 hrs by MTS assay (reference value: 40%). The test is classed as cell-based. In a few lines: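 HL-60 or KG1a cells were coincubated with inhibitor and etoposide for 72 h, then cell viability was read. Values are mean ± SD (n = 6). Treatments were compared with control by two-tailed t test.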
(Tetrazolium assays rely on reduction of a dye to a coloured formazan, in cell work by metabolically active cells.)

For test [2], the target named is T1, Aldo-keto reductase family 1 member C3 (Homo sapiens). In words: Inhibition of AKR1C3 in human HL60 cells assessed as potentiation of etoposide-induced cytotoxicity by measuring reduction in cell viability pre-treated with 0.1 to 1 uM compound for 24 hrs followed by 1 uM etoposide exposure for additional 72 hrs by MTS assay. The test is classed as cell-based.

Take `CC(C)=CCc1cc(/C=C/C(=O)O)ccc1OC(=O)CCc1ccccc1`: the result in the test on MOLT-4, with HOP-62, in the test with HOP-92, with NCI-H226, with NCI-H460 and in the test with NCI-H522 was inactive. For the same compound, the result in the test with KM12, in the test on SW-620, in the test on SF-268, in the test with SF-295, with SNB-75 and with LOX IMVI was inactive. Further, the outcome in the test with Malme-3M, with SK-MEL-28, in the test with RXF 393, in the test on UO-31 and with DU-145 was inactive. The values for the Activity in test [1] and in test [2] were 70% and 80 to 95%, respectively.

The record behind these values is ChEMBL document CHEMBL4428081, “Selective AKR1C3 Inhibitors Potentiate Chemotherapeutic Activity in Multiple Acute Myeloid Leukemia (AML) Cell Lines” (ACS Med Chem Lett, 2016).
